pIC50: −log10 of the molar value. Calls of active or inactive are those of the source. The rule behind the calls is not given here.
Experiments:
BJ [1] = experiment: Induction of DNA damage response in human BJ cells expressing SV40 early protein EHLT assessed as accumulation of gamma-H2AX foci in S-phase by Hoechst staining based Leica deconvolution microscopic analysis; format: functional
Outline: (§1)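 BJ-EHLT cells co-immunostained for γ-H2AX and PCNA, nuclei counterstained with Hoechst, imaged by deconvolution microscopy. Percentages of γ-H2AX+/PCNA− and γ-H2AX+/PCNA+ nuclei scored. Mean of three independent experiments.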

BJ [2] = experiment: Delocalization of TRF2 protein from […] in human BJ cells expressing SV40 early protein EHLT by chromatin immunoprecipitation assay; format: functional, cell-based
Outline: (§2)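 BJ-EHLT cells treated 24 or 72 h. Formaldehyde-crosslinked chromatin immunoprecipitated with anti-TRF1, anti-TRF2 or anti-POT1; β-actin antibody as negative control. Precipitates blotted and probed for telomeric repeats (ALU probe as nonspecific). Densitometry gives percentage of precipitated DNA relative to input (10% and 1%). Four independent experiments, SD.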

Nucleic Acid [3] = experiment: Binding affinity to human 21-TT G-quadruplex DNA structure assessed as bound DNA at 5:10 DNA to drug ratio by electrospray ionization mass spectrometry; format: nucleic-acid assay
Outline: (§3)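 ESI-MS in 150 mM ammonium acetate; DNA 5 μM final (per duplex or quadruplex unit); ligand at drug/DNA ratios 0.5 to 4. Methanol (15%) added just before injection, after binding equilibrium. K1 and K2 for 1:1 and 2:1 complexes, and % bound DNA, taken from relative peak intensities assuming equal response factors. At least three repeats.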

BJ [4] = experiment: Cell cycle arrest in human BJ cells expressing TERT assessed as accumulation at G2/M stage at 0.5 uM after 24 hrs by propidium iodide staining based flow cytometry (reference value: 17%); format: ADME
HT-29 = experiment: Cytotoxicity against human HT-29 cells after 4 days by clonogenic assay relative to control; format: functional, cell-based; conditions: HT-29, 96 h
Outline: (§4)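 Clonogenic survival: cells seeded at 2 × 10^5 per dish and exposed for 4 days to 0.5-2 μM. Surviving fraction taken as absolute survival of treated over control. Four experiments, each in triplicate; mean with SD.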

BJ [5] = experiment: Cell cycle arrest in human BJ cells expressing TERT assessed as accumulation at S stage at 0.5 uM after 48 hrs by propidium iodide staining based flow cytometry (reference value: 12%); format: ADME
BJ [6] = experiment: Cell cycle arrest in human BJ cells expressing TERT assessed as accumulation at G2/M stage at 0.5 uM after 72 hrs by propidium iodide staining based flow cytometry (reference value: 5%); format: ADME
BJ [7] = experiment: Cell cycle arrest in human BJ cells expressing TERT assessed as accumulation at G0/G1 stage at 0.5 uM after 96 hrs by propidium iodide staining based flow cytometry (reference value: 86%); format: ADME
BJ [8] = experiment: Cell cycle arrest in human BJ cells expressing TERT assessed as accumulation at G0/G1 stage at 0.5 uM after 24 hrs by propidium iodide staining based flow cytometry (reference value: 61%); format: ADME
BJ [9] = experiment: Induction of DNA damage response in human BJ cells expressing SV40 early protein EHLT assessed as accumulation of PCNA in S-phase by Hoechst staining based Leica deconvolution microscopic analysis; format: functional, cell-based; outline: as §1
Nucleic Acid [10] = experiment: Binding affinity to human 21-TT G-quadruplex DNA structure at 1:1 DNA to calf thymus DNA ratio by competitive inhibition assay; format: nucleic-acid assay; set-up: concentration or dose not given beside the values
Outline: (§5)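 ESI-MS competition: quadruplex DNA and ligand each 5 μM final, plus calf thymus DNA at duplex/quadruplex ratios 1 and 5 (by phosphate concentration), in ammonium acetate. Percentage bound quadruplex and normalized bound quadruplex (N%) measured by mass spectrometry. SD over at least three independent experiments.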

BJ [11] = experiment: Induction of DNA damage response in human BJ cells expressing SV40 early region EHLT assessed as phosphorylation of […] after 24 hrs by immunofluorescence method; format: functional, cell-based
Outline: (§6)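 BJ-EHLT and BJ-hTERT fibroblasts exposed to a range of concentrations for 24 h. Fixed in 2% formaldehyde, permeabilized in 0.25% Triton X-100, immunostained for γ-H2AX and 53BP1. Percentage of positive cells scored. Three independent experiments, SD.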

BJ [12] = experiment: Cell cycle arrest in human BJ cells expressing TERT assessed as accumulation at S stage at 0.5 uM after 24 hrs by propidium iodide staining based flow cytometry (reference value: 21%); format: ADME
Nucleic Acid [13] = experiment: Binding affinity to human 21-TT G-quadruplex DNA structure assessed as second step association constant by electrospray ionization mass spectrometry; format: nucleic-acid assay; outline: as §3
BJ [14] = experiment: Induction of DNA damage response in human BJ cells expressing human TERT assessed as phosphorylation of gamma H2AX at 1 uM after 24 hrs by immunofluorescence; format: functional, cell-based; outline: as §6
Nucleic Acid [15] = experiment: Binding affinity to human 21-TT G-quadruplex DNA structure assessed as bound DNA at 5:5 DNA to drug ratio by electrospray ionization mass spectrometry; format: nucleic-acid assay; outline: as §3
BJ [16] = experiment: Induction of telomere dysfunction induced foci n human BJ cells expressing SV40 early protein EHLT assessed as increase in gamma H2AX/TRF1 co-localization at 1 uM by Deconvolution microscopy; format: functional
Outline: (§7)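 BJ-EHLT cells stained for TRF1 together with γ-H2AX or 53BP1 and imaged by deconvolution microscopy. Cells with four or more γ-H2AX/TRF1 foci scored as TIF positive; percentage of TIF-positive cells and mean TIFs per nucleus recorded. Mean of three experiments, SD.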

Nucleic Acid [17] = experiment: Stabilization of human duplex DNA T-loop assessed as change in melting temperature at 1 uM by FRET assay; format: nucleic-acid assay
Nucleic Acid [18] = experiment: Binding affinity to human 21-TT G-quadruplex DNA structure assessed as first step association constant by electrospray ionization mass spectrometry; format: nucleic-acid assay; outline: as §3
BJ [19] = experiment: Cell cycle arrest in human BJ cells expressing TERT assessed as accumulation at G2/M stage at 0.5 uM after 48 hrs by propidium iodide staining based flow cytometry (reference value: 6%); format: ADME
Nucleic Acid [20] = experiment: Binding affinity to human 21-TT G-quadruplex DNA structure at 1:5 DNA to calf thymus DNA ratio by competitive inhibition assay; format: nucleic-acid assay; set-up: concentration or dose not given beside the values; outline: as §5
BJ [21] = experiment: Cell cycle arrest in human BJ cells expressing TERT assessed as accumulation at S stage at 0.5 uM after 72 hrs by propidium iodide staining based flow cytometry (reference value: 10%); format: ADME
Nucleic Acid [22] = experiment: Binding affinity to human DK66 duplex DNA structure assessed as second step association constant by electrospray ionization mass spectrometry; format: nucleic-acid assay; outline: as §3
Nucleic Acid [23] = experiment: Binding affinity to human DK66 duplex DNA structure assessed as first step association constant by electrospray ionization mass spectrometry; format: nucleic-acid assay; outline: as §3
M14 = experiment: Cytotoxicity against human M14 cells after 4 days by clonogenic assay relative to control; format: functional, cell-based; conditions: M14, 96 h; outline: as §4
BJ [24] = experiment: Induction of telomere dysfunction induced foci n human BJ cells expressing SV40 early protein EHLT assessed as increase in 53BP1/TRF1 co-localization by Deconvolution microscopy; format: functional, cell-based; outline: as §7
BJ [25] = experiment: Induction of DNA damage response in human BJ cells expressing human TERT assessed as phosphorylation of […] at 1 uM after 24 hrs by immunofluorescence; format: functional, cell-based; outline: as §6
Nucleic Acid [26] = experiment: Binding affinity to human DK66 duplex DNA structure assessed as bound DNA at 5:20 DNA to drug ratio by electrospray ionization mass spectrometry; format: nucleic-acid assay; outline: as §3
BJ [27] = experiment: Delocalization of POT1 protein from […] in human BJ cells expressing SV40 early protein EHLT after 24 hrs by chromatin immunoprecipitation assay; format: functional, cell-based; outline: as §2

- Activity (Nucleic Acid [3]): 75%
- Activity (BJ [4]): 16.1%
- Activity (BJ [5]): 14%
- Activity (BJ [6]): 5.1%
- Activity (BJ [7]): 96.3%
- Activity (BJ [8]): 62.8%
- Activity (Nucleic Acid [10]): 47%
- Activity (BJ [12]): 21.1%
- log Ks (Nucleic Acid [13]): 5
- Activity (Nucleic Acid [15]): 56%
- ΔTm (Nucleic Acid [17]): -0.2 °C
- log Ks (Nucleic Acid [18]): 5.8
- Activity (BJ [19]): 7.6%
- Activity (Nucleic Acid [20]): 39%
- Activity (BJ [21]): 7.6%
- log Ks (Nucleic Acid [22]): 4.2
- log Ks (Nucleic Acid [23]): 3.9
- Activity (Nucleic Acid [26]): 21%
Compound: O=C1c2ccc3c4ccc5c6c(cc(N7CCCCC7)c(c7ccc(c2c37)C(=O)N1CCOCCN1CCCCC1)c64)C(=O)N(CCOCCN1CCCCC1)C5=O
- Activity (BJ [1]): 80%
- Activity (BJ [2]): inactive
- pIC50 (HT-29): 5.96
- Activity (BJ [9]): Active
- Activity (BJ [11]): Active
- Activity (BJ [14]): inactive
- Activity (BJ [16]): 50%
- pIC50 (M14): 6.10
- Activity (BJ [24]): Active
- Activity (BJ [25]): inactive
- Activity (BJ [27]): Active

— ChEMBL document CHEMBL1687886, “N-cyclic bay-substituted perylene G-quadruplex ligands have selective antiproliferative effects on cancer cells and induce telomere damage” (J Med Chem, 2011)
